From PubChem
A selection: hits, their analogues and other compounds. The true share with any hit is near 2.6%.
SENP6 inh: SENP6 protease inhibition; inhibition, % at 10 µM; actives 1.8% (n = 330,000); Recombinant SENP6 catalytic domain, aminoluciferin luminescence; Q9GZR1;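 active = inhibition above about 50% at the single tested dose, limit read from the data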
SENP8 block-1: inhibitors of human SENP8 protease; inhibition, % at 10 µM; AID 2540; actives 1.2% (n = 330,000); Q96LD8; purified SENP8, Z-RLRGG-aminoluciferin cleavage, luminescence; in the data active = inhibition above about 50%
Target sequence (Q96LD8 whole entry, looked up): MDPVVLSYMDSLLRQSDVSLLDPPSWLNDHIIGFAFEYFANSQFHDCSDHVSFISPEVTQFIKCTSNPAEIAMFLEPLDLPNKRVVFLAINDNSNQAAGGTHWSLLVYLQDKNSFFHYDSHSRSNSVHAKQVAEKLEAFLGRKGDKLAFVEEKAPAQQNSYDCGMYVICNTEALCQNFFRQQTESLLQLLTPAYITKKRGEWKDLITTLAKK
SENP1 inh: inhibitors of human SENP1 SUMO protease catalytic domain; inhibition, % at 10 µM; recombinant SENP1 catalytic domain, CyPet-SUMO1-YPet FRET cleavage; AID 624204; actives 0.21% (n = 360,000);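 active = inhibition at least 30% at 10 µM, raw YFP signal under a set limit, fluorescence ratio 0.5 to 1.5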
Target sequence (Q9P0U3 419-644 limits assumed): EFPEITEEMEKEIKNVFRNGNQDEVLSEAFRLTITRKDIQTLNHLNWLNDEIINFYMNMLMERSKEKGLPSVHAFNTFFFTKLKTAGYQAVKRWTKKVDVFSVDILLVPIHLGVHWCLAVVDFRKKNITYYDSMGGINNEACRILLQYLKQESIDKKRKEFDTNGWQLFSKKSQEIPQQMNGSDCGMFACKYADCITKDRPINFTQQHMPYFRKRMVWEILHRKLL
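Material – human SENP1 catalytic domain · Input – SENP1 enzyme, 20 pM final · Compound dosing – single concentration of 10 µM compound, 0.5% DMSO final · Timing – enzyme reaction for 50 min at room temperature, dark · Measured by – FRET fluorescence in CFP and YFP emission channels · Control set – no-enzyme wells low, DMSO-plus-enzyme wells high control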
SENP7 block: SENP7 protease inhibition | Q9BQF6 | recombinant SENP7, Z-RLRGG-aminoluciferin luminescence, 40 min | inhibition, % at 5 µM | actives 1.5% (n = 330,000) | AID 434973;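 active = inhibition above about 50% at the single test dose, limit read from the data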
Platelet DG rel: modulates dense granule release in human platelets; actives 0.22% (n = 300,000); AID 1663; human platelet-rich plasma, SFLLRN dense granule ATP release, luminescence; inhibition, %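 (compounds screened at 7.5 µM in platelet-rich plasma)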;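 active = mean replicate score, as percent of positive control, at or above 50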
SENP8 block-2: inhibitors of human SENP8 protease | Q96LD8 | recombinant SENP8, Nedd8 substrate fluorescence | inhibition, % at 20 µM | actives 0.64% (n = 360,000) | AID 602440; in the data active = inhibition mostly above about 40%, no sharp cut-off; inactive = mostly below about 27%
SENP1 conf: SENP1 (human) inhibition, single concentration confirmation; shares compounds with SENP1 inh; recombinant SENP1, CyPet-SUMO1-YPet FRET cleavage; inhibition, % at 10 µM; actives 34% (n = 520); AID 651678; in the data active = inhibition mostly above about 35%, no sharp cut-off; inactive = mostly below about 32%
SENP1 kin conf: confirmation of human SENP1 SUMO protease inhibitors, kinetic. shares compounds with SENP1 inh. recombinant SENP1, CyPet-SUMO1-YPet FRET kinetic cleavage. inhibition, % at 10 µM. actives 26% (n = 520). AID 651690; in the data active = inhibition mostly above about 32%, no sharp cut-off; inactive = mostly below about 29%
Large screens that a line does not name were inactive (follow-up assays come after a bar, where shown).

Clc1ccc(-c2nnc(SCc3nc4ccccc4[nH]3)o2)c(Cl)c1	none
Nc1c2c(nc3ccc(Br)cc13)N(Cc1ccccc1)CC2	SENP1 inh 59 | SENP1 conf inactive | SENP1 kin conf inactive
CCOC(=O)N1CCN(C(=O)Nc2ccc(NC(=O)N3CCN(C(=O)OCC)CC3)cc2)CC1	none
Cc1ccc(-c2ccc(SCC(=O)N3CCN(c4ccccc4)CC3)nn2)cc1	SENP1 inh 32 | SENP1 conf inactive | SENP1 kin conf inactive
Cc1nc2c(cc1C#N)C(=O)c1ccccc1-2	none
N#Cc1c(C(F)(F)F)cc(-c2ccccc2)nc1SCCN1CCOCC1	SENP1 inh 33 | SENP1 conf inactive | SENP1 kin conf inactive
O=C(C[n+]1cc(Br)cc2ccccc21)c1ccc(Cl)cc1	SENP1 inh 44 (no result: Platelet DG rel) | SENP1 conf inactive | SENP1 kin conf inactive
Cc1ccccc1Oc1ccc2c(c1)[C@@H]1C[C@H](N(C)C(=S)Nc3ccc(F)cc3)[C@H]([C@H](C)O)C(=O)N1CC2	none (no result: SENP6 inh, SENP8 block-1, SENP7 block, Platelet DG rel)
c1coc(CSc2ncnc3c2oc2ccccc23)c1	none
CCn1cc(/C=C(\NC(=O)c2ccccc2)C(=O)NCCN2CCOCC2)c2ccccc21	none (no result: SENP6 inh, SENP8 block-1, SENP7 block, Platelet DG rel)
O=C(COc1ccc(S(=O)(=O)N2CCOCC2)cc1Cl)NCc1ccc2c(c1)OCO2	none (no result: SENP6 inh, SENP8 block-1, SENP7 block, Platelet DG rel)
O=C(COC(=O)c1cccs1)Nc1cccc(S(=O)(=O)NC2=NCCCCC2)c1	none
c1ccc(NC2=Nc3cccc4cccc2c34)cc1	SENP1 inh 74 | SENP1 conf 43 | SENP1 kin conf inactive
CCOCCCNS(=O)(=O)c1ccc(NC(=O)CN2C(=O)c3ccccc3C2=O)cc1	SENP1 inh 29 | SENP1 conf inactive | SENP1 kin conf inactive
COc1cccc(CC2(CO)CCCN(Cc3cc(F)ccc3-n3cccn3)C2)c1 (stereo not given)	none
O=C(O)C1CCN(C(=O)c2ccccc2N2C(=O)[C@@H]3Cc4c([nH]c5ccccc45)C(c4cccc(Cl)c4)N3C2=O)CC1 (stereo not given in full)	none
CCC(C)NC(=O)C1CCN(S(=O)(=O)c2ccc(-n3cnnn3)cc2)CC1 (stereo not given)	none
Cc1cnc(C(=O)OCC(=O)NC2CCCCCCC2)cn1	none
N#C/C(=C\c1cc2ccccc2nc1N1CCCCC1)C(N)=O	SENP1 inh 43 (no result: SENP6 inh, SENP8 block-1, SENP7 block, Platelet DG rel) | SENP1 conf 36 | SENP1 kin conf inactive
CCCOC(=O)Nc1nc2ccccc2o1	SENP1 inh 30 | SENP1 conf inactive | SENP1 kin conf inactive
CC(=O)c1ccc(NC(=O)c2noc3c2CCCCC3)cc1	none
O=C(Nc1cc(F)cc(F)c1)c1ccc(NCCc2ccccc2)c([N+](=O)[O-])c1	SENP1 inh 38 | SENP1 conf 36 | SENP1 kin conf 36
COc1ccc(/C=C/C(=O)Nc2ccc(OC)cc2[N+](=O)[O-])cc1	SENP1 inh 64 | SENP1 conf inactive | SENP1 kin conf inactive
C(=N\Nc1ccccn1)/c1c[nH]c2ccccc12	none
O=CN1Cc2[nH]c3ccccc3c2N(c2ccc(Cl)cc2)C1=O	SENP1 inh 31 | SENP1 conf inactive | SENP1 kin conf inactive
CCN1/C(=C\C=C2\C(=O)N(C)C(=S)N2C)Sc2ccccc21	SENP1 inh 37 | SENP1 conf inactive | SENP1 kin conf inactive
Cc1ccccc1NC(=O)c1c(C)[nH]c(=S)c(C#N)c1-c1ccc(Cl)cc1	SENP1 inh 50 | SENP1 conf inactive | SENP1 kin conf inactive
NC(=O)C1CCN(C(=O)CCn2c(=O)oc3ccccc32)CC1	SENP1 inh 33 (no result: Platelet DG rel) | SENP1 conf inactive | SENP1 kin conf inactive
CCNc1cc2n(c(=O)n1)CCc1cc(OC)c(OC)cc1-2	none
COc1ccc2sc(/C=C/c3ccccc3O)[n+](C)c2c1	SENP1 inh 39 (no result: SENP6 inh, SENP8 block-1, SENP7 block, Platelet DG rel) | SENP1 conf 58 | SENP1 kin conf 40
COc1ccccc1N1C(=O)S/C(=C\c2ccc(C)s2)C1=O	SENP1 inh 40 | SENP1 conf inactive | SENP1 kin conf inactive
